The term IC50 denotes the concentration that inhibits the measured activity by half. For orientation: inhibition means the change of the read-out against control, counted positive when it falls. Broadly, the Papp is a coefficient for how fast a substance crosses the barrier. Lower therefore signals slow passage.

One data set deals with Cholinesterase (Equus caballus, UniProt P81908). Nature of the data set: Inhibition of equine serum BChE using butyrylthiocholine iodide as substrate preincubated with enzyme for 30 mins followed by substrate addition and measured after 30 mins by Ellman's method. It counts as cell-free. The essentials: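 Equine BChE (0.06 U/mL) preincubated with a range of inhibitor concentrations, 37 °C, 30 min. BTCI (15 mM) then added for 30 min, followed by DTNB (1.5 mM). A415 recorded. Mean ± SD of two or three independent experiments, each in triplicate.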
Chain of Cholinesterase (P81908 whole entry): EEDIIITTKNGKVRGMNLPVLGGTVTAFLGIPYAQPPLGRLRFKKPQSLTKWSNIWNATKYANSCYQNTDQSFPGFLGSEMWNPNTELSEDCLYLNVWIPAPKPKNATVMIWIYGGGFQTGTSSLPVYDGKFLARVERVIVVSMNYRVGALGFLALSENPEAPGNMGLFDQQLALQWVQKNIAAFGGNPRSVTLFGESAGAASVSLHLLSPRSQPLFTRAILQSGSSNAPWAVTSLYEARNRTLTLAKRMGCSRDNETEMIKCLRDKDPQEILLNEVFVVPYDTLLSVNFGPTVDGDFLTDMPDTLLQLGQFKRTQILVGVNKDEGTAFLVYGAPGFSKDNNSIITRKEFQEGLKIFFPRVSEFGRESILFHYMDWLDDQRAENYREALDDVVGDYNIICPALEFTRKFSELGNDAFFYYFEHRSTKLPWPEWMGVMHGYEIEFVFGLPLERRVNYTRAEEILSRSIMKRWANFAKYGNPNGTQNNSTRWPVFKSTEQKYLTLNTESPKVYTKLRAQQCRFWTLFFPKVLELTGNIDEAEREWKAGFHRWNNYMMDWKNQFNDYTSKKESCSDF
(In general: Ellman's reagent forms a yellow product with free thiols.)

Data set [1] addresses T1, Acetylcholinesterase (Homo sapiens, UniProt P22303). In words: Inhibition of AChE in human erythrocytes using acetylthiocholine iodide as substrate preincubated with enzyme for 30 mins followed by substrate addition and measured after 30 mins by Ellman's method. It counts as cell-based, Erythrocyte.
Data set [2] is described as follows: Antioxidant activity assessed as DPPH radical scavenging activity at 20 uM measured after 25 mins by microplate reader based assay relative to control. It counts as functional. The essentials:
(§1)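 Test compound at serial concentrations (single 20 µM for percent values) mixed 1:1 with 200 µM DPPH in methanol; 25 min at 37 °C with shaking at 300 rpm; absorbance read at 517 nm. Percent scavenging taken against DPPH control; IC50 is the concentration that removes 50% of radical. Mean ± SD of three independent experiments.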

Data set [3] in a line: Antioxidant activity assessed as DPPH radical scavenging activity measured after 25 mins by microplate reader based assay. Format: functional. The essentials:
as §1
Background: The DPPH test is a chemical assay of radical scavenging.

The target in data set [4] is Cholinesterase (Equus caballus) (UniProt P81908). In words: Inhibition of equine serum BChE using butyrylthiocholine iodide as substrate at 20 uM preincubated with enzyme for 30 mins followed by substrate addition and measured after 30 mins by Ellman's method relative to control. Format: cell-free. The settings on record: time 60.0 min. The essentials:
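Equine BChE (0.06 U/mL) preincubated with inhibitor at 20 µM, 37 °C, 30 min. BTCI (15 mM) then added and incubated a further 30 min, followed by DTNB (1.5 mM). Absorbance read at 415 nm. % inhibition taken relative to an enzyme-only control. Mean ± SD of two or three experiments run in triplicate.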

Data set [5] addresses T1, Acetylcholinesterase. In words: Inhibition of AChE in human erythrocytes using acetylthiocholine iodide as substrate at 20 uM preincubated with enzyme for 30 mins followed by substrate addition and measured after 30 mins by Ellman's method relative to control. The settings on record: Erythrocyte, time 60.0 min. It counts as cell-based. The essentials: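 hAChE (0.022 U/mL) preincubated with inhibitor at 20 µM, 37 °C, 30 min. ATCI (1.5 mM) then added and incubated a further 30 min, followed by DTNB (0.15 mM). Absorbance read at 415 nm. % inhibition = [(Ac − Ai)/Ac] × 100 against an uninhibited enzyme. Mean ± SD of two or three experiments run in triplicate.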

A further data set deals with Mus musculus. In words: Reversal of scopolamine induced cognitive memory impairment in C57BL/6 mouse assessed as escape latency time at 10 mg/kg, po administered 30 mins prior to scopolamine injection daily for 14 days by Morris water maze test (reference value: 50.11 +/-5.91 secs). It counts as functional. The settings on record: time 14 day.
The target of data set [6] is T1, Acetylcholinesterase. Nature of the data set: Mixed inhibition of human erythrocyte AChE using different concentration of acetylthiocholine iodide as substrate preincubated with enzyme for 30 mins by Lineweaver-Burk plot analysis. Format: tissue-based. In outline: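 hAChE preincubated with inhibitor at three concentrations, 37 °C, 30 min. ATCI added at 0.5, 1.0, 1.5, 2.0 and 2.5 mM, then DTNB (0.15 mM). A415 recorded. Lineweaver-Burk double-reciprocal analysis used to assign the mechanism. Duplicate runs; mean ± SD of two independent experiments.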

In data set [7] the test system is N2a. In words: Neuroprotective activity against H2O2-induced neurotoxicity in mouse N2a cells assessed as increase in cell viability at 1 to 20 uM preincubated for 24 hrs followed by co-incubation with H2O2 and measured after 24 hrs by MTT assay. The settings on record: dose 1-20 µM, time 48.0 hrs. Format: functional, cell-based. In outline:
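N2a cells seeded at 1 × 10^4/well and left overnight. Pre-incubated 24 h with 1, 2.5, 5, 10 or 20 µM, then co-incubated with 600 µM H2O2 for a further 24 h. MTT added for 4 h at 37 °C and formazan extracted in 0.04 N HCl/isopropanol for 1 h. OD read at 570 nm; viability as percent of untreated control. Three independent experiments, mean ± SEM.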
On the technique in general: Tetrazolium dyes change colour on reduction, which living cells bring about.

Data set [8] is described as follows: Metal chelating activity assessed as compound-Fe3+ complex formation at 600 uM measured after 24 hrs at pH 4.2 in presence Fecl3.6H2O by UV-Vis spectroscopic analysis. In outline:
(§2)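 600 µM compound and 600 µM FeCl3·6H2O, both in methanol, mixed in equal volume and shaken at 1000 rpm for 24 h at 25 °C, then UV-scanned. For pH 7.4, diluted DIPEA added before rescanning. Spectra recorded from 300 to 700 nm, with the d–d region at 400–700 nm. Run in duplicate.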

The nature of data set [9]: Metal chelating activity assessed as compound-Fe3+ complex formation at 600 uM measured after 24 hrs at pH 7.4 in presence Fecl3.6H2O by UV-Vis spectroscopic analysis. The essentials: as §2
Data set [10] is described as follows: Metal chelating activity assessed as mole fraction required to show 1:1 stoichiometry for compound-Fe3+ complex formation measured after 24 hrs in presence Fecl3.6H2O by Job's plot analysis. The essentials: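 Stoichiometry by molar-ratio titration of compound against FeCl3 in methanol (0–10 ratio) at room temperature with UV spectra recorded. Job's plot built from Fe(III) mole fraction against absorbance. Means of duplicate runs.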

The subject of data set [11] is N2a. In words: Cytotoxicity against mouse N2a cells assessed as effect on cell viability at 0.01 to 20 uM measured after 24 hrs by MTT assay. It counts as cell-based. The settings on record: dose 0.01-20 µM. The essentials:
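Neuro2a cells seeded at 1 × 10^4/well and left overnight to adhere. Exposed to 0.01, 0.1, 1, 2.5, 5, 10 or 20 µM in triplicate for 24 h at 37 °C in 5% CO2. Viability then read by MTT and expressed as percent of untreated cells. Mean ± SE of three independent experiments.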

The target in data set [12] is Cholinesterase (Equus caballus) (UniProt P81908). In words: Mixed inhibition of equine serum BChE using different concentration of butyrylthiocholine iodide as substrate preincubated with enzyme for 30 mins by Lineweaver-Burk plot analysis. It counts as cell-free. In outline: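 eqBChE preincubated with inhibitor at three concentrations, 37 °C, 30 min. BTCI added at 5, 10, 15, 20 and 25 mM, then DTNB (1.5 mM). Absorbance read at 415 nm. Double-reciprocal 1/[S] vs 1/V plots used to assign inhibition type. Duplicate runs; mean ± SD of two independent experiments.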
Chain of Cholinesterase (Equus caballus) (P81908 whole entry): as above

Data set [13] is described as follows: Permeability of the compound in PBS buffer at pH 7.4 at 500 uM incubated for 18 hrs by PAMPA-BBB assay.

Activity calls are given as the source filed them. No cut-off for these calls is given here.

T1 sequence (P22303 whole entry): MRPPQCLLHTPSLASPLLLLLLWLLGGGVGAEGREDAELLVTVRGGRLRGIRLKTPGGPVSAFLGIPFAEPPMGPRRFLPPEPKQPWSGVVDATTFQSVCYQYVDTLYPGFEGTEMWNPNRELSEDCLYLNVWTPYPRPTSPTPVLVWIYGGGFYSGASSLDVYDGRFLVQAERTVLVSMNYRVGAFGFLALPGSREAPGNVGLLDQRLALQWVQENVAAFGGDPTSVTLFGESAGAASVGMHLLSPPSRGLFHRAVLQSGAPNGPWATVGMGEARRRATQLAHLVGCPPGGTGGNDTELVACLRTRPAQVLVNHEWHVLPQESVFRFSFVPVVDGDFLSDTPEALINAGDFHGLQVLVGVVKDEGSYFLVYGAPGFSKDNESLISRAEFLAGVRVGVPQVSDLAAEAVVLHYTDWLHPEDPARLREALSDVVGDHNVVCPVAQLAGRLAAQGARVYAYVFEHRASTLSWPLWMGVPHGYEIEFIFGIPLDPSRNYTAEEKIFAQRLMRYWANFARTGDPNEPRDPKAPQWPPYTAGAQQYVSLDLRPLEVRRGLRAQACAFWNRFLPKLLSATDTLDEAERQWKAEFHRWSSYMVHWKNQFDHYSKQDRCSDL

Take `COc1cc(/C=C/C(=O)NCCC(=O)Nc2ccccc2)ccc1O`: the IC50 on Cholinesterase came to 16.4 µM; at Acetylcholinesterase [1], 14.8 µM; in data set [3] it was 95.6 µM. The Activity in data set [2] was 10.6%.
In the same order, the values of `COc1cc(/C=C/C(=O)N2CCN(Cc3cccc(Cl)c3)CC2)ccc1O` are 14.8 µM, 15.4 µM, 61.5 µM and 23.1%.
For `COc1cccc(CN2CCN(C(=O)/C=C/c3ccc(O)c(OC)c3)CC2)c1`, inhibition against Acetylcholinesterase [1] was half-maximal at 15.2 µM (IC50). In data set [4], the inhibition stood at 49.1%.
On to `COc1cc(/C=C/C(=O)N2CCN(Cc3ccc(F)cc3)CC2)ccc1O`, for which the half-maximal inhibitory concentration (IC50) came out at 14.8 µM against Cholinesterase, 14.5 µM against Acetylcholinesterase [1] and 51.9 µM in data set [3]. Further, the Activity in data set [2] worked out at 23.1%.
With `COc1cc(/C=C/C(=O)N2CCN(Cc3ccc(C)cc3)CC2)ccc1O`, the concentration for half-maximal inhibition (IC50) at Cholinesterase was found to be 14.8 µM. The molecule also displayed an inhibition on Acetylcholinesterase [5] of 43.2%.
For the molecule `COc1cc(/C=C/C(=O)NCC(=O)NCCc2c[nH]c3ccc(Cl)cc23)ccc1O`, the figures for the half-inhibitory concentration (IC50) (at Cholinesterase; against Acetylcholinesterase [1]; in data set [3]) were 1.29 µM, 0.84 µM and 23.6 µM, respectively. The Activity in data set [2] was 47.3%.
Consider `COc1ccc(CN2CCN(C(=O)/C=C/c3ccc(O)c(OC)c3)CC2)cc1`, for which the results for the IC50 (against Acetylcholinesterase [1]; in data set [3]) were 16.4 µM and 46.4 µM, respectively. For the same molecule, in data set [2], the Activity stood at 30.5%. In addition, the inhibition in data set [4] stood at 45.1%.
As to `COc1cccc(NC(=O)CCNC(=O)/C=C/c2ccc(O)c(OC)c2)c1`, the values for the IC50 at Cholinesterase and against Acetylcholinesterase [1] were 11.3 µM and 2.41 µM, respectively. Also, the Activity in [2] was 21.3%.
Consider `COc1cc(/C=C/C(=O)N2CCN(Cc3ccc(Cl)cc3)CC2)ccc1O`, for which the IC50 at Cholinesterase amounted to 15.9 µM; in [3], 62.4 µM. This molecule had an inhibition on Acetylcholinesterase [5] of 37.3%. Moreover, the Activity in [2] amounted to 32.4%.
The matching figures for `COc1cc(/C=C/C(=O)N2CCN(Cc3cccc(C)c3)CC2)ccc1O`: 14.7 µM, 66 µM, 45.5% and 26.3%.
Turning to `COc1cc(/C=C/C(=O)N2CCN(Cc3ccccc3Cl)CC2)ccc1O`, at Cholinesterase, the midpoint of inhibition, the IC50, lay at 15.2 µM. Moreover, the inhibition at Acetylcholinesterase [5] worked out at 47%.
Take `COc1cc(/C=C/C(=O)NCCC(=O)Nc2ccc(Cl)cc2)ccc1O`: the IC50 was 7.13 µM on Cholinesterase, 5.32 µM against Acetylcholinesterase [1] and 84.2 µM in [3]. Further, in data set [2], the Activity turned out to be 18.7%.
`COc1cc(/C=C/C(=O)N2CCN(Cc3ccc(C#N)cc3)CC2)ccc1O` displayed an IC50 on Cholinesterase of 15.6 µM. Further, the inhibition against Acetylcholinesterase [5] is 39.4%.
In the same order, the values of `COc1cc(/C=C/C(=O)N2CCN(Cc3cccc(C#N)c3)CC2)ccc1O` are 14.7 µM and 42.4%.
For the molecule `COc1cc(/C=C/C(=O)O)ccc1O` [FERULATE], the inhibition stood at 15.1% against Acetylcholinesterase [5] and 17.1% in [4]. Also, in [2], the Activity was found to be 33.1%. The IC50 in [3] was 58.3 µM.
In turn, `COc1cc(/C=C/C(=O)N2CCN(Cc3cccc([N+](=O)[O-])c3)CC2)ccc1O` had an IC50 against Cholinesterase of 14.6 µM. For the same molecule, on Acetylcholinesterase [5], the inhibition was 38.8%.
`COc1cc(/C=C/C(=O)N2CCN(Cc3ccccc3F)CC2)ccc1O` returned an IC50 on Cholinesterase of 15.9 µM. Moreover, the inhibition on Acetylcholinesterase [5] was found to be 34.2%.
In the case of `COc1ccc2[nH]cc(CCNC(=O)CNC(=O)/C=C/c3ccc(O)c(OC)c3)c2c1`, the Time in the data set on Mus musculus amounted to 32.28 s. Moreover, the IC50 was found to be 1.23 µM against Cholinesterase, 0.96 µM against Acetylcholinesterase [1] and 20.2 µM in data set [3]. The inhibition result (on Acetylcholinesterase [6]; in [12]) was “Active” in each case. Also, the result (with N2a [7]; in [8]; in data set [9]) was Active. The results for the Activity (in data set [2]; in data set [10]; in the data set on N2a [11]) were 51.9%, 50% and “Non-Toxic”, respectively. In addition, the Papp at 18 h, 500 µM in data set [13] was 8.51 ×10⁻⁶ cm/s.
In the case of `COc1cc(/C=C/C(=O)NCC(=O)Nc2ccc3[nH]ccc3c2)ccc1O`, the IC50 in [3] turned out to be 57.4 µM.
As to `COc1cc(/C=C/C(=O)N2CCN(Cc3ccccc3)CC2)ccc1O`, the IC50 on Acetylcholinesterase [1] came out at 13.3 µM; in data set [3], 31.3 µM. In [2], the Activity came out at 38.4%. The inhibition in data set [4] was 45.1%.
Take `COc1cc(/C=C/C(=O)N2CCN(Cc3cccc(F)c3)CC2)ccc1O`: the IC50 against Cholinesterase was found to be 14 µM; on Acetylcholinesterase [1] it was 13.1 µM; in data set [3], 26.6 µM. Moreover, the inhibition result (at Acetylcholinesterase [6]; in data set [12]) was “Active” each time. Besides, the Activity in data set [2] was determined as 40.2%. This molecule also displayed a Papp at 18 h, 500 µM in data set [13] of 9.57 ×10⁻⁶ cm/s.
As to `COc1cc(/C=C/C(=O)NCC(=O)NCCc2c[nH]c3ccccc23)ccc1O`, the results for the IC50 (at Cholinesterase; on Acetylcholinesterase [1]; in data set [3]) were 3.14 µM, 1.42 µM and 29.1 µM, respectively. Besides, the Activity in data set [2] is 38.5%.
On Cholinesterase, `COc1cc(/C=C/C(=O)N2CCN(Cc3ccccc3C)CC2)ccc1O` showed an IC50 of 15.1 µM. Further, on Acetylcholinesterase [5], the inhibition stood at 43.1%.
The matching figures for `COc1cc(/C=C/C(=O)N2CCN(Cc3ccccc3C#N)CC2)ccc1O`: 14.9 µM and 45.4%.
For the molecule `COc1cccc(N2CCN(C(=O)/C=C/c3ccc(O)c(OC)c3)CC2)c1`, in data set [3], the IC50 amounted to 62 µM.

For the origin of these results see ChEMBL document CHEMBL4808254, “Further SAR studies on natural template based neuroprotective molecules for the treatment of Alzheimer's disease” (Bioorg Med Chem, 2021).
